Measurements reported in ChEMBL document CHEMBL1154106, “Inhibitory effects of 5-benzylidene barbiturate derivatives on mushroom tyrosinase and their antibacterial activities” (Eur J Med Chem, 2009).
In brackets after ≈: the same amount, converted by molar mass. Activity calls are given as the source filed them. The calls are words filed in the database; no cut-off is given here.

Key:
Tyrosinase = target: T1, Tyrosinase (Agaricus bisporus, UniProt O42713); test: Inhibition of mushroom tyrosinase
T1 sequence (O42713 whole entry): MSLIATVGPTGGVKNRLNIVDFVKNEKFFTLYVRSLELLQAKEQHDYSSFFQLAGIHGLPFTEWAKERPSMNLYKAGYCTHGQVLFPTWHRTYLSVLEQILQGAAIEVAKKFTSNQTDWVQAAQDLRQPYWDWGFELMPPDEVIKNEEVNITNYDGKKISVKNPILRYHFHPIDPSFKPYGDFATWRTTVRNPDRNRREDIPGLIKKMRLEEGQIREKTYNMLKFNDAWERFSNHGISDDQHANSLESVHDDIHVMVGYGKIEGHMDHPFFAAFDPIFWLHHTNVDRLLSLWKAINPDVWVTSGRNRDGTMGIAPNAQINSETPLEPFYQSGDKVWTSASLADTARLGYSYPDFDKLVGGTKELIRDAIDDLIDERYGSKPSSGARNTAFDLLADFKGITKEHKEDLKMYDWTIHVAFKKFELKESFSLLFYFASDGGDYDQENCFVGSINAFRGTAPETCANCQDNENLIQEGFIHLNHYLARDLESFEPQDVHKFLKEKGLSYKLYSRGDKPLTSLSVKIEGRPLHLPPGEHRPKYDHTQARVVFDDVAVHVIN
In short: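 Mushroom tyrosinase diphenolase assay: 1 mL reaction with 0.5 mM L-DOPA in 50 mM sodium phosphate buffer, pH 6.8, enzyme final 0.5 mg/mL, 25 °C. Compounds dissolved in DMSO (2.0% final); DMSO-only controls run. Dopachrome formation followed at 475 nm for 1 min. IC50 interpolated from dose–response curves; means of three experiments.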

Staphylococcus aureus = test: Antibacterial activity against Staphylococcus aureus after 24 hrs by agar dilution method; format: functional
In short: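 MIC by agar dilution on Mueller–Hinton agar containing twofold serial dilutions from a 1 mg/mL DMSO stock. Final levels 50, 25, 12.5, 6.25, 3.1, 1.5, 0.8, 0.4 and 0.2. Inoculum was 16–18 h cultures at 0.5 McFarland; plates incubated 37 °C for 24 h. MIC is the lowest concentration preventing visible growth; levofloxacin was the reference.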

Bacillus cereus = test: Antibacterial activity against Bacillus cereus at 1 mg/ml after 24 hrs by agar dilution method; format: functional, organism-based
[1] = target: T2, Tyrosinase (Agaricus bisporus) (UniProt O42713); test: Inhibition of mushroom tyrosinase at 200 uM
T2 sequence (whole entry): T1 sequence (O42713 whole entry)
In short: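 Single-concentration check in the mushroom tyrosinase diphenolase assay. Conditions: 0.5 mM L-DOPA, 50 mM phosphate buffer pH 6.8, enzyme 0.5 mg/mL, 25 °C, 2.0% DMSO final with DMSO controls. Activity read as dopachrome absorbance at 475 nm over 1 min.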

[2] = tested on: Staphylococcus epidermidis; test: Antibacterial activity against Staphylococcus epidermidis at 1 mg/ml after 24 hrs by agar dilution method; format: functional, organism-based
In short: (§1)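 Agar well diffusion: overnight (16–18 h, 37 °C) cultures set to 0.5 McFarland and mixed into Mueller–Hinton agar. Compound stock 1 mg/mL in DMSO loaded into 6 mm wells, with DMSO as control and levofloxacin as reference. Plates incubated 37 °C for 24 h. Read-out is the diameter of the growth-inhibition zone around each well.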

Escherichia coli = test: Antibacterial activity against Escherichia coli at 1 mg/ml after 24 hrs by agar dilution method; format: functional, organism-based
Pseudomonas aeruginosa = test: Antibacterial activity against Pseudomonas aeruginosa at 1 mg/ml after 24 hrs by agar dilution method; format: functional, organism-based; in short: as §1
Staphylococcus = test: Antibacterial activity against Staphylococcus albus at 1 mg/ml after 24 hrs by agar dilution method; format: functional, organism-based

## COCCCCOc1ccc(CC2C(=O)NC(=O)NC2=O)cc1
Tyrosinase
  IC50: > 200 µM
Staphylococcus aureus
  MIC: > 12.5 µg/mL
Bacillus cereus
  Activity: inactive
[1]
  inhibition: 1.15%
[2]
  Activity: inactive
Escherichia coli
  Activity: inactive
Pseudomonas aeruginosa
  Activity: inactive
Staphylococcus
  Activity: inactive

## CCCCOCCOc1ccc(CC2C(=O)NC(=S)NC2=O)cc1
Tyrosinase
  IC50: 179 µM
Staphylococcus aureus
  MIC: 6.25 µg/mL (≈ 17.8 µM)
Bacillus cereus
  Activity: inactive
[1]
  inhibition: 78.7%
[2]
  Activity: inactive
Escherichia coli
  Activity: inactive
Pseudomonas aeruginosa
  Activity: inactive
Staphylococcus
  Activity: inactive

## COCCOCCOc1ccc(C=C2C(=O)NC(=S)NC2=O)cc1
Tyrosinase
  IC50: 34.2 µM
Staphylococcus aureus
  MIC: > 12.5 µg/mL
Bacillus cereus
  Activity: inactive
[1]
  inhibition: 100%
[2]
  Activity: inactive
Escherichia coli
  Activity: inactive
Pseudomonas aeruginosa
  Activity: inactive
Staphylococcus
  Activity: inactive

## COCCOCCOc1ccc(CC2C(=O)NC(=S)NC2=O)cc1
Tyrosinase
  IC50: 132 µM
Staphylococcus aureus
  MIC: > 12.5 µg/mL
Bacillus cereus
  Activity: inactive
[1]
  inhibition: 97.5%
[2]
  Activity: inactive
Escherichia coli
  Activity: inactive
Pseudomonas aeruginosa
  Activity: inactive
Staphylococcus
  Activity: inactive

## O=C1NC(=S)NC(=O)C1=Cc1ccc(OCCO)cc1
Tyrosinase
  IC50: > 200 µM
Staphylococcus aureus
  MIC: > 25 µg/mL
Bacillus cereus
  Activity: inactive
[1]
  inhibition: 16.5%
[2]
  Activity: inactive
Escherichia coli
  Activity: inactive
Pseudomonas aeruginosa
  Activity: inactive
Staphylococcus
  Activity: inactive

## CCCCOCCOc1ccc(C=C2C(=O)NC(=O)NC2=O)cc1
Tyrosinase
  IC50: 45.4 µM
Staphylococcus aureus
  MIC: > 25 µg/mL
Bacillus cereus
  Activity: inactive
[1]
  inhibition: 100%
[2]
  Activity: inactive
Escherichia coli
  Activity: inactive
Pseudomonas aeruginosa
  Activity: inactive
Staphylococcus
  Activity: inactive

## O=C1NC(=O)C(Cc2ccc(O)cc2)C(=O)N1
Tyrosinase
  IC50: > 200 µM
Staphylococcus aureus
  MIC: > 12.5 µg/mL
Bacillus cereus
  Activity: inactive
[1]
  inhibition: 47.5%
[2]
  Activity: inactive
Escherichia coli
  Activity: inactive
Pseudomonas aeruginosa
  Activity: inactive
Staphylococcus
  Activity: inactive

## O=C1CC(=O)NC(=S)N1 [THIOBARBITURIC]
Tyrosinase
  IC50: > 200 µM
[1]
  inhibition: 8.21%

## COc1ccc(/C=C/C(=O)O)cc1
[1]
  inhibition: 46.6%

## O=Cc1ccc(O)cc1 [4-HYDROXYBENZALDEHYDE]
Tyrosinase
  IC50: 1220 µM
[1]
  inhibition: 16.4%

## O=C1NC(=S)NC(=O)C1Cc1ccc(O)cc1
Tyrosinase
  IC50: 70 µM
Staphylococcus aureus
  MIC: > 25 µg/mL
Bacillus cereus
  Activity: inactive
[1]
  inhibition: 100%
[2]
  Activity: inactive
Escherichia coli
  Activity: inactive
Pseudomonas aeruginosa
  Activity: inactive
Staphylococcus
  Activity: inactive

## COCCOc1ccc(C=C2C(=O)NC(=S)NC2=O)cc1
Tyrosinase
  IC50: 28.4 µM
Staphylococcus aureus
  MIC: > 12.5 µg/mL
Bacillus cereus
  Activity: inactive
[1]
  inhibition: 100%
[2]
  Activity: inactive
Escherichia coli
  Activity: inactive
Pseudomonas aeruginosa
  Activity: inactive
Staphylococcus
  Activity: inactive

## COCCCCOc1ccc(C=C2C(=O)NC(=S)NC2=O)cc1
Tyrosinase
  IC50: 77.8 µM
Staphylococcus aureus
  MIC: > 25 µg/mL
Bacillus cereus
  Activity: inactive
[1]
  inhibition: 100%
[2]
  Activity: inactive
Escherichia coli
  Activity: inactive
Pseudomonas aeruginosa
  Activity: inactive
Staphylococcus
  Activity: inactive

## O=C1NC(=O)C(Cc2ccc(OCCO)cc2)C(=O)N1
Tyrosinase
  IC50: > 200 µM
Staphylococcus aureus
  MIC: > 12.5 µg/mL
Bacillus cereus
  Activity: inactive
[1]
  inhibition: 5.27%
[2]
  Activity: inactive
Escherichia coli
  Activity: inactive
Pseudomonas aeruginosa
  Activity: inactive
Staphylococcus
  Activity: inactive

## CCCCOCCOc1ccc(C=C2C(=O)NC(=S)NC2=O)cc1
Tyrosinase
  IC50: 107 µM
Staphylococcus aureus
  MIC: 3.1 µg/mL (≈ 8.9 µM)
Bacillus cereus
  Activity: inactive
[1]
  inhibition: 85.9%
[2]
  Activity: inactive
Escherichia coli
  Activity: inactive
Pseudomonas aeruginosa
  Activity: inactive
Staphylococcus
  Activity: inactive

## O=C1NC(=O)C(=Cc2ccc(O)cc2)C(=O)N1
Tyrosinase
  IC50: 14 µM
Staphylococcus aureus
  MIC: > 25 µg/mL
Bacillus cereus
  Activity: inactive
[1]
  inhibition: 100%
[2]
  Activity: inactive
Escherichia coli
  Activity: inactive
Pseudomonas aeruginosa
  Activity: inactive
Staphylococcus
  Activity: inactive

## COCCCCOc1ccc(CC2C(=O)NC(=S)NC2=O)cc1
Tyrosinase
  IC50: > 200 µM
Staphylococcus aureus
  MIC: > 12.5 µg/mL
Bacillus cereus
  Activity: inactive
[1]
  inhibition: 9.85%
[2]
  Activity: inactive
Escherichia coli
  Activity: inactive
Pseudomonas aeruginosa
  Activity: inactive
Staphylococcus
  Activity: inactive

## O=C1NC(=S)NC(=O)C1Cc1ccc(OCCO)cc1
Tyrosinase
  IC50: 156 µM
Staphylococcus aureus
  MIC: > 25 µg/mL
Bacillus cereus
  Activity: inactive
[1]
  inhibition: 95.9%
[2]
  Activity: inactive
Escherichia coli
  Activity: inactive
Pseudomonas aeruginosa
  Activity: inactive
Staphylococcus
  Activity: inactive

## C[C@H]1COc2c(N3CCN(C)CC3)c(F)cc3c(=O)c(C(=O)O)cn1c23.C[C@H]1COc2c(N3CCN(C)CC3)c(F)cc3c(=O)c(C(=O)O)cn1c23.O [LEVOFLOXACIN]
Staphylococcus aureus
  MIC: 0.4 µg/mL

## COCCOc1ccc(C=C2C(=O)NC(=O)NC2=O)cc1
Tyrosinase
  IC50: 75.4 µM
Staphylococcus aureus
  MIC: > 25 µg/mL
Bacillus cereus
  Activity: inactive
[1]
  inhibition: 100%
[2]
  Activity: inactive
Escherichia coli
  Activity: inactive
Pseudomonas aeruginosa
  Activity: inactive
Staphylococcus
  Activity: inactive

## O=C1NC(=O)C(=Cc2ccc(OCCO)cc2)C(=O)N1
Tyrosinase
  IC50: > 200 µM
Staphylococcus aureus
  MIC: > 25 µg/mL
Bacillus cereus
  Activity: inactive
[1]
  inhibition: 22.4%
[2]
  Activity: inactive
Escherichia coli
  Activity: inactive
Pseudomonas aeruginosa
  Activity: inactive
Staphylococcus
  Activity: inactive

## O=C1CC(=O)NC(=O)N1 [BARBITURIC ACID]
Tyrosinase
  IC50: > 200 µM
[1]
  inhibition: 5.95%

## O=C1NC(=S)NC(=O)C1=Cc1ccc(O)cc1
Tyrosinase
  IC50: 14.5 µM
Staphylococcus aureus
  MIC: 3.1 µg/mL (≈ 12.5 µM)
Bacillus cereus
  Activity: inactive
[1]
  inhibition: 100%
[2]
  Activity: inactive
Escherichia coli
  Activity: inactive
Pseudomonas aeruginosa
  Activity: inactive
Staphylococcus
  Activity: inactive

## COCCOCCOc1ccc(C=C2C(=O)NC(=O)NC2=O)cc1
Tyrosinase
  IC50: 137 µM
Staphylococcus aureus
  MIC: > 25 µg/mL
Bacillus cereus
  Activity: inactive
[1]
  inhibition: 88.7%
[2]
  Activity: inactive
Escherichia coli
  Activity: inactive
Pseudomonas aeruginosa
  Activity: inactive
Staphylococcus
  Activity: inactive

## COCCOCCOc1ccc(CC2C(=O)NC(=O)NC2=O)cc1
Tyrosinase
  IC50: > 200 µM
Staphylococcus aureus
  MIC: > 12.5 µg/mL
Bacillus cereus
  Activity: inactive
[1]
  inhibition: 14.3%
[2]
  Activity: inactive
Escherichia coli
  Activity: inactive
Pseudomonas aeruginosa
  Activity: inactive
Staphylococcus
  Activity: inactive

## COCCCCOc1ccc(C=C2C(=O)NC(=O)NC2=O)cc1
Tyrosinase
  IC50: > 200 µM
Staphylococcus aureus
  MIC: > 25 µg/mL
Bacillus cereus
  Activity: inactive
[1]
  inhibition: 12.2%
[2]
  Activity: inactive
Escherichia coli
  Activity: inactive
Pseudomonas aeruginosa
  Activity: inactive
Staphylococcus
  Activity: inactive

## COCCOc1ccc(CC2C(=O)NC(=O)NC2=O)cc1
Tyrosinase
  IC50: > 200 µM
Staphylococcus aureus
  MIC: > 12.5 µg/mL
Bacillus cereus
  Activity: inactive
[1]
  inhibition: 23.1%
[2]
  Activity: inactive
Escherichia coli
  Activity: inactive
Pseudomonas aeruginosa
  Activity: inactive
Staphylococcus
  Activity: inactive

## COCCOc1ccc(CC2C(=O)NC(=S)NC2=O)cc1
Tyrosinase
  IC50: 113 µM
Staphylococcus aureus
  MIC: > 12.5 µg/mL
Bacillus cereus
  Activity: inactive
[1]
  inhibition: 100%
[2]
  Activity: inactive
Escherichia coli
  Activity: inactive
Pseudomonas aeruginosa
  Activity: inactive
Staphylococcus
  Activity: inactive

## CCCCOCCOc1ccc(CC2C(=O)NC(=O)NC2=O)cc1
Tyrosinase
  IC50: > 200 µM
Staphylococcus aureus
  MIC: > 12.5 µg/mL
Bacillus cereus
  Activity: inactive
[1]
  inhibition: inactive
[2]
  Activity: inactive
Escherichia coli
  Activity: inactive
Pseudomonas aeruginosa
  Activity: inactive
Staphylococcus
  Activity: inactive
